PMC7302971 (Bioorganic chemistry, 2020)
Where two headings read alike, the source gives them in different places.

Tests used:
[1] = target: HDAC4 (Homo sapiens, UniProt P56524); experiment: HDAC enzyme activity assay; format: biochemical; conditions: for remaining activity at 50 µM: read-out: Residual HDAC4 activity at 50 μM
How it was run: (§1)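 HDAC4 and HDAC8 were in-house recombinant enzymes. Each was preincubated with inhibitor, either a single 50 μM screen or serial dilutions, for 60 min at 30 °C in Tris-HCl pH 8.0/KCl/Pluronic buffer. Substrate was 20 μM Boc-Lys(trifluoroacetyl)-AMC for 60 min at 30 °C, stopped with 1.7 μM SATFMK, and developed with trypsin. AMC fluorescence was read at 350/450 nm and reported as residual activity or as IC50 from a four-parameter logistic fit.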

[2] = target: T1, HDAC8 (Homo sapiens, UniProt Q9BY41); experiment: HDAC enzyme activity assay; format: biochemical; conditions: for remaining activity at 50 µM: read-out: Residual HDAC8 activity at 50 μM
T1 sequence (Q9BY41 1-377): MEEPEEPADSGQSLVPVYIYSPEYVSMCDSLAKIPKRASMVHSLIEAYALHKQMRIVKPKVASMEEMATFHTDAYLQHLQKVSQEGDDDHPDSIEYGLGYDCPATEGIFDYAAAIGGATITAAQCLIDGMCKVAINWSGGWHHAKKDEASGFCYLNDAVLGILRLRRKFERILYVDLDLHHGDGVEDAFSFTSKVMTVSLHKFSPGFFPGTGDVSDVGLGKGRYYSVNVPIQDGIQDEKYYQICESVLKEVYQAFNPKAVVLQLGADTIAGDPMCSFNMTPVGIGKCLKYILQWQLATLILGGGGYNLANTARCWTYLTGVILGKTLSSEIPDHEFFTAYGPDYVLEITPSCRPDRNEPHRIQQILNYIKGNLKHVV
How it was run: as §1

[3] = target: T1, HDAC8; experiment: Thermal shift assay; format: binding
[4] = tested on: KCL-22 leukemia cells; experiment: Differential Nuclear Staining; format: cell-based, human; conditions: for cell death at 100 μM: KCL22, DNS assay, 48 h
How it was run: (§2)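 Cells were seeded at 10,000/well and exposed to test compound for 48 h at 1% (v/v) final DMSO. The first screen used a single concentration with controls in quadruplicate. Dose-response used 0.5–100 μM in triplicate. Controls: DMSO vehicle, hydrogen peroxide (positive), untreated (negative). Hoechst 33342 plus PI were added 2 h before automated imaging, and colocalised signal was scored as dead. […] Two-tailed t-test versus DMSO.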

[5] = tested on: K-562 leukemia cells; experiment: Differential Nuclear Staining; format: cell-based, human; conditions: for cell death at 100 μM: K562, DNS assay, 48 h; for CC50: Homo sapiens, K562, 48 h
How it was run: as §2

[6] = tested on: CEM leukemia cells; experiment: Differential Nuclear Staining; format: cell-based, human; conditions: 48 h; for CC50: Homo sapiens; for cell death at 100 μM: CEM, DNS assay
How it was run: as §2

HDAC4, sequence (P56524 648-1057 limits assumed): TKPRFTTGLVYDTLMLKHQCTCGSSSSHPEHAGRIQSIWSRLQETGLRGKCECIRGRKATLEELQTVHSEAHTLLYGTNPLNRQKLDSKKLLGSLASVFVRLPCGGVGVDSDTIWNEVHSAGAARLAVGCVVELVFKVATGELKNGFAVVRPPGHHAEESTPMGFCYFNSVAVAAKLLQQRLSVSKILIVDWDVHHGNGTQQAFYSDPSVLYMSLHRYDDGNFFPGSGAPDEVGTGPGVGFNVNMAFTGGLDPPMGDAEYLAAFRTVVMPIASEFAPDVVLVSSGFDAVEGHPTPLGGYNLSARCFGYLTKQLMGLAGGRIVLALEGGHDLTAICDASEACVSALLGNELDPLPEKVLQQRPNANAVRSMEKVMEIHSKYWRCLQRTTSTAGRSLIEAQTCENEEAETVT

Compound	IC50 [1] [µM]	remaining activity at 50 µM [1] [%]	IC50 [2] [µM]	remaining activity at 50 µM [2] [%]	also measured
2-(2,4-dioxo-5-(pyridin-2-ylmethylene)thiazolidin-3-yl)-N-(4-methylisoxazol-3-yl)acetamide [Compound P18]					Residual HDAC4 activity at 50 μM ([1]; 50 μM): 100%; IC50 ([1]; read-out: HDAC4 IC50, triplicates, N=3): > 50 µM; Residual HDAC8 activity at 50 μM ([2]; 50 μM): 99%; IC50 ([2]; read-out: HDAC8 IC50, triplicates, N=3): > 50 µM
O=C(CN1C(=O)SC(=Cc2ccccn2)C1=O)Nc1ccc(Cl)c(Cl)c1 [Compound P8, N-(3,4-dichlorophenyl)-2-(2,4-dioxo-5-(pyridin-2-ylmethylene)thiazolidin-3-yl)acetamide]	> 50	100	> 50	82	cell death at 100 μM [4]: 29.22% cell death at 100 μM; cell death at 100 μM [5]: 40.28% cell death at 100 μM; CC50 [6]: 36.9 ± 1.11 µM
O=C(CN1C(=O)SC(=Cc2ccccn2)C1=O)Nc1cc(C(F)(F)F)ccc1Cl [Compound P9, N-(2-chloro-5-(trifluoromethyl)phenyl)-2-(2,4-dioxo-5-(pyridin-2-ylmethylene)thiazolidin-3-yl)acetamide]		100		38	cell death at 100 μM [4]: 6.54% cell death at 100 μM; CC50 [5]: 102 ± 2.45 µM; Thermal shift (ΔT), stabilizing effect on HDAC8 [3]: did not confer significant stability to the protein; cell death at 100 μM [6]: 4.80% cell death at 100 μM
O=C(CN1C(=O)SC(=Cc2ccccn2)C1=O)Nc1ccc(F)cc1 [Compound P11, 2-(2,4-dioxo-5-(pyridin-2-ylmethylene)thiazolidin-3-yl)-N-(4-fluorophenyl)acetamide]	> 50	100	> 50		
O=C(CN1C(=O)SC(=Cc2ccccn2)C1=O)Nc1ccccc1Oc1ccccc1 [Compound P13, 2-(2,4-dioxo-5-(pyridin-2-ylmethylene)thiazolidin-3-yl)-N-(2-phenoxyphenyl)acetamide]	> 50	100	> 50	91	
COc1ccc(NC(=O)CN2C(=O)SC(=Cc3ccccn3)C2=O)cc1 [Compound P14, 2-(2,4-dioxo-5-(pyridin-2-ylmethylene)thiazolidin-3-yl)-N-(4-methoxyphenyl)acetamide]	> 50	100	> 50	67	
O=C(CN1C(=O)SC(=Cc2ccccn2)C1=O)Nc1c(F)cc(Br)cc1F [Compound P15, N-(4-bromo-2,6-difluorophenyl)-2-(2,4-dioxo-5-(pyridin-2-ylmethylene)thiazolidin-3-yl)acetamide]	> 50	100	> 50	94	
O=C(CN1C(=O)SC(=Cc2ccccn2)C1=O)Nc1ccc([N+](=O)[O-])cc1 [Compound P16, 2-(2,4-dioxo-5-(pyridin-2-ylmethylene)thiazolidin-3-yl)-N-(4-nitrophenyl)acetamide]	> 50	100	> 50		
Cc1ccc(NC(=O)CN2C(=O)SC(=Cc3ccccn3)C2=O)cc1Cl [Compound P17, N-(3-chloro-4-methylphenyl)-2-(2,4-dioxo-5-(pyridin-2-ylmethylene)thiazolidin-3-yl)acetamide]	> 50	100	> 50	88	
O=C(CN1C(=O)SC(=Cc2ccccn2)C1=O)Nc1nccs1 [Compound P20, 2-(2,4-dioxo-5-(pyridin-2-ylmethylene)thiazolidin-3-yl)-N-(thiazol-2-yl)acetamide]	> 50	100	> 50	92	
Cc1cnc(NC(=O)CN2C(=O)SC(=Cc3ccccn3)C2=O)s1 [Compound P21, 2-(2,4-dioxo-5-(pyridin-2-ylmethylene)thiazolidin-3-yl)-N-(5-methylthiazol-2-yl)acetamide]	> 50	100	> 50	54	
O=C(CN1C(=O)SC(=Cc2ccccn2)C1=O)Nc1ccc(Br)cc1 [Compound P22, N-(4-bromophenyl)-2-(2,4-dioxo-5-(pyridin-2-ylmethylene)thiazolidin-3-yl)acetamide]	> 50	100	> 50	64	
O=C(CN1C(=O)SC(=Cc2ccccn2)C1=O)Nc1ccccn1 [Compound P23, 2-(2,4-dioxo-5-(pyridin-2-ylmethylene)thiazolidin-3-yl)-N-(pyridin-2-yl)acetamide]	> 50	85	> 50	54	
COc1cccc(NC(=O)CN2C(=O)SC(=Cc3ccccn3)C2=O)c1 [Compound P24, 2-(2,4-dioxo-5-(pyridin-2-ylmethylene)thiazolidin-3-yl)-N-(3-methoxyphenyl)acetamide]	> 50	100	> 50	68	
O=C(CN1C(=O)SC(=Cc2ccccn2)C1=O)Nc1ccc(Br)c(Br)c1 [Compound P25, N-(3,4-dibromophenyl)-2-(2,4-dioxo-5-(pyridin-2-ylmethylene)thiazolidin-3-yl)acetamide]	> 50	86	> 50	89	CC50 ([4]; Homo sapiens, KCL-22, 48 h): 82.2 ± 0.32 µM; CC50 [5]: 65.6 ± 1.13 µM; CC50 [6]: 39 ± 1.69 µM

Further lines, with some results ahead:

IC50 [1] [µM]	remaining activity at 50 µM [1] [%]	IC50 [2] [µM]	remaining activity at 50 µM [2] [%]	Compound	also measured
> 50	100	> 50	89	O=C(CN1C(=O)SC(=Cc2ccccn2)C1=O)Nc1ccccc1 [Compound P1, 2-(2,4-dioxo-5-(pyridin-2-ylmethylene)thiazolidin-3-yl)-N-phenylacetamide]	
> 50	100	> 50	92	O=C(CN1C(=O)SC(=Cc2ccccn2)C1=O)Nc1ccccc1F [Compound P2, 2-(2,4-dioxo-5-(pyridin-2-ylmethylene)thiazolidin-3-yl)-N-(2-fluorophenyl)acetamide]	
> 50	100	> 50	53	O=C(CN1C(=O)SC(=Cc2ccccn2)C1=O)Nc1cccc(F)c1 [Compound P3, 2-(2,4-dioxo-5-(pyridin-2-ylmethylene)thiazolidin-3-yl)-N-(3-fluorophenyl)acetamide]	
> 50	100	> 50	85	O=C(CN1C(=O)SC(=Cc2ccccn2)C1=O)Nc1ccc(Br)cc1F [Compound P4, N-(4-bromo-2-fluorophenyl)-2-(2,4-dioxo-5-(pyridin-2-ylmethylene)thiazolidin-3-yl)acetamide]	
50	59	> 50	80	O=C(CN1C(=O)SC(=Cc2ccccn2)C1=O)Nc1ccc(F)cc1F [Compound P5, N-(2,4-difluorophenyl)-2-(2,4-dioxo-5-(pyridin-2-ylmethylene)thiazolidin-3-yl)acetamide]	Thermal shift (ΔT), stabilizing effect on HDAC8 [3]: did not confer significant stability to the protein
> 50	100	> 50	82	O=C(CN1C(=O)SC(=Cc2ccccn2)C1=O)Nc1cccc(C(F)(F)F)c1 [Compound P6, 2-(2,4-dioxo-5-(pyridin-2-ylmethylene)thiazolidin-3-yl)-N-(3-(trifluoromethyl)phenyl)acetamide]	
> 50	100	> 50	61	O=C(CN1C(=O)SC(=Cc2ccccn2)C1=O)Nc1ccc(Cl)cc1C(F)(F)F [Compound P7, N-(4-chloro-2-(trifluoromethyl)phenyl)-2-(2,4-dioxo-5-(pyridin-2-ylmethylene)thiazolidin-3-yl)acetamide]	
	100	47 ± 1.1	75	Cc1ccc(NC(=O)CN2C(=O)SC(=Cc3ccccn3)C2=O)cc1 [Compound P12, 2-(2,4-dioxo-5-(pyridin-2-ylmethylene)thiazolidin-3-yl)-N-(p-tolyl)acetamide]	cell death at 100 μM [4]: 24.81% cell death at 100 μM; cell death at 100 μM [5]: 39.42% cell death at 100 μM; Thermal shift (ΔT), stabilizing effect on HDAC8 [3]: did not confer significant stability to the protein; cell death at 100 μM [6]: 38.67% cell death at 100 μM
